PKD1 kinase inh: inhibitors of human PKD1 kinase, biochemical, fluorescence polarization | Serine/threonine-protein kinase D1 (Homo sapiens), Q15139 | PKD1 kinase fluorescence polarization assay | inhibition, % (test concentration not listed) | hit rate 0.056% among 200,000; in the data active means inhibition above about 50%
Target sequence (Q15139 whole entry, looked up): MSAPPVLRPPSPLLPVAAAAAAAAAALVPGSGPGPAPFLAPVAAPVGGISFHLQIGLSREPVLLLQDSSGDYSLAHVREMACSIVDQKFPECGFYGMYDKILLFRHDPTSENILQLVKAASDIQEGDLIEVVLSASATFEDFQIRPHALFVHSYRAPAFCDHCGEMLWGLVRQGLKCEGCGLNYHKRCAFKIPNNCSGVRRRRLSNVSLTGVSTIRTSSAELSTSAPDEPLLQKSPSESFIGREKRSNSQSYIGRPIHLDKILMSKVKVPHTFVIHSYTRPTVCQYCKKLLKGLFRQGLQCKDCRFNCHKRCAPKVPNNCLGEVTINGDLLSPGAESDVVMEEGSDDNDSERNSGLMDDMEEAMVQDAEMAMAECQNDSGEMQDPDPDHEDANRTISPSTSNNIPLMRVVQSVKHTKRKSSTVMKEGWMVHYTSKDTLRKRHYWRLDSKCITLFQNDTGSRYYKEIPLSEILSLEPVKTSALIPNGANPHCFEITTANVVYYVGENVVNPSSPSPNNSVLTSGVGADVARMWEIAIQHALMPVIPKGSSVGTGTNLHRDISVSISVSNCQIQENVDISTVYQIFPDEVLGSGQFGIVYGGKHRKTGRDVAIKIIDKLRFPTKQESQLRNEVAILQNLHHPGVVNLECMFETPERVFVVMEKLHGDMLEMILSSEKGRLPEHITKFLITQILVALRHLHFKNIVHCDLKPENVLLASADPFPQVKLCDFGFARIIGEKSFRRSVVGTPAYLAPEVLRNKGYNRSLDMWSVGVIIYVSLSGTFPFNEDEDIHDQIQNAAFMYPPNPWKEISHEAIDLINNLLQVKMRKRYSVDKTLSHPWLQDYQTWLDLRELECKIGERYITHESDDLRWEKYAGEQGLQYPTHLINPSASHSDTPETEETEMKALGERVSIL
Efa HMGR inh: inhibitors of E. faecalis class II HMGR, primary screen, biochemical, Enterococcus faecalis; AID 1066, 2008; inhibition, % at 10 µM; purified E. faecalis HMGR, NADPH absorbance 340 nm kinetic; hit rate 0.41% among 190,000;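 active means inhibition above a set limit, the median over all tested compounds plus 3 SD, cut at about 9.5% in these data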;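 further: enzyme runs in reverse so mevalonate oxidation gives rising NADPH absorbance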
Calpain2 inh: inhibitors of pig calpain II, primary screen, biochemical, fluorogenic peptide substrate, 1536-well | purified calpain II, 30 min | inhibition, % at 16 µM | hit rate 0.37% among 220,000;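 active means inhibition above about 50%, limit read from the data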
Pf gametocyte: late stage P. falciparum gametocyte viability inhibitors, primary screen, ATP luminescence, HTS | P. falciparum stage V gametocytes, 24 h | inhibition, % at 10.9 µM | hit rate 0.065% among 150,000;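 active means inhibition above the mean plus 3 SD of compounds within the control limits, set per campaign, cut at about 38% in these data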
Rad51 HR inh: human RAD51 strand exchange inhibitors, primary screen, biochemical, fluorescence; DNA repair protein RAD51 homolog 1 (Homo sapiens), Q06609; hRad51 DNA strand exchange, fluorescence dequenching; inhibition, % at 10 µM; hit rate 0.085% among 200,000;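 active means inhibition above 40% at the single screening dose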
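System: human Rad51 nucleoprotein filaments preassembled on unlabelled ssDNA. Reagent: labelled 47-mer dsDNA for strand exchange. Schedule: 30-min compound preincubation and 15-min exchange, both room temperature. Measured by: FRET fluorescence dequenching, excitation 485 nm, emission 520 nm. Read-out: Fluorescence-based percent inhibition, control- and blank-normalised. Benchmarks: plate controls and plate blanks.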
Redox H2O2 prof: compounds producing H2O2 with reducing agent – biochemical, NIH compound library profiling, artefact control for MLSCN library redox annotation, primary screen | DTT-dependent redox cycling H2O2, phenol red/HRP absorbance; 100% = 100 µM peroxide control, 0% = buffer | activation, % at 10 µM | hit rate 0.03% among 200,000;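 active means activation of at least 50% relative to the plate's high and low controls in the primary single-dose screen; inactive means activation below 50%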;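 further: compound incubated with DTT at 0.8 mM final as the reducing agent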
FP interf 140K: fluorescence polarization interference in PKD1 assay, artefact control for PKD1 inhibitor project, biochemical, 140K library; PKD1 FP assay interference counter-screen; 85 tested, under 10 active; inhibition, % at 10 µM; shares compounds with PKD1 kinase inh; call rule not given here
A number is an active result; n = inactive; x = not tested or not shown. An excerpt weighted towards active compounds, which were near 0.81% of everything screened.

SMILES	PKD1 kinase inh	Efa HMGR inh	Calpain2 inh	Pf gametocyte	Rad51 HR inh	Redox H2O2 prof	others
Cc1ccc(NC(=S)NNS(=O)(=O)c2ccc3ccccc3c2)cc1Cl	n	n	n	n	x	n
COCCNc1cnn(-c2ccccc2)c(=O)c1Cl	x	x	x	n	x	x
O=C(c1ccc(F)cc1)N1CCN(c2ccc([N+](=O)[O-])cc2-n2cccc2)CC1	x	x	n	n	n	x
COc1ccc(/C=C/C(=O)c2c(O)ccc3c(C)cc(=O)oc23)cc1	n	n	n	x	n	n
O=C(Nc1cnn(Cc2ccc(F)cc2)c1)c1cnccn1	n	n	n	x	n	n
CN1CCN(C(=O)/C(C#N)=C/c2ccc(OC(F)F)cc2)CC1	x	x	n	n	44.0	x
C/C(=N/NC(=O)c1cc(O)c(O)c(O)c1)c1ccc([N+](=O)[O-])cc1	n	20.9	n	n	n	n
O=C1c2ccccc2C(=O)N1CCc1csc(-c2cccc(Cl)c2)n1	n	n	58.6	n	n	n
O=c1c2ccccc2nc(/C=C/c2cccnc2)n1Cc1ccccc1	n	n	n	n	48.2	n
O=C(CCSc1ccccc1)NC(=O)COC(=O)C1CCCCC1	n	n	59.6	n	n	n
COC(=O)[C@@]1(Cc2ccc(F)cc2)[C@H]2c3cc(C(=O)N(C)C)n(Cc4ccccn4)c3C[C@H]2CN1C(=O)c1ccccc1	n	n	n	x	n	n
Cc1ccc(Nc2ncccc2C(=O)NCc2cccs2)c(C)c1	n	n	n	n	n	n
CCOC(=O)c1cccc(NC(=O)CCS(=O)(=O)c2cccc3nsnc23)c1	68.9	n	n	x	x	n	FP interf 140K=n
Cc1cc(C)nc(N/N=C2/CCCC/C2=C\c2ccccc2)n1	n	13.6	n	n	n	n
Cc1c(C)n(C(=O)CSc2nc3ccccc3[nH]2)c2ccccc12	n	n	n	x	n	n
Cc1cc(Nc2cccc(F)c2)nc(NCc2ccccc2)n1	55.5	n	n	n	n	n	FP interf 140K=n
Fc1ccccc1NC(=S)NN(Cc1ccccc1)c1ccccc1	n	n	n	x	n	n
COc1ccc(OC)c(C(c2nnnn2C2CCCC2)N2CCN(c3ccccc3F)CC2)c1 (stereo unspecified)	n	n	51.1	n	n	n
CCOc1ccc(Br)cc1CNCCN1CCOCC1	n	n	n	n	n	n
CNC(=O)c1ccc(NC(=O)Nc2ccccc2)cc1	x	x	x	n	x	x
CC(C)(C)NC(=O)NC(=O)COC(=O)CNC(=O)c1cc(Cl)cc([N+](=O)[O-])c1	n	n	n	42.5	n	n
COc1ccc2c(n1)Sc1nc3ccccc3nc1N2	x	x	n	x	n	x
Cc1cccc(N=C2NC(=O)c3cc([N+](=O)[O-])ccc32)c1	n	n	n	n	n	n
CC1CCc2cc(F)ccc2N1C(=O)CSc1nnc2c(n1)[nH]c1ccc(F)cc12 (stereo unspecified)	n	n	n	x	n	n
Cc1ccc([N+](=O)[O-])cc1Nc1nc(N2CCOCC2)nc(N2CCOCC2)n1	n	10.3	n	n	n	n
SMILES	PKD1 kinase inh	Efa HMGR inh	Calpain2 inh	Pf gametocyte	Rad51 HR inh	Redox H2O2 prof	others
O=C1CCCc2c1cc(C(=O)NCc1ccco1)c(=O)n2-c1ccccc1	51.6	n	n	x	n	n	FP interf 140K=n
Cc1cc(C(=O)Nc2ccc(F)cc2)c2ccccc2n1	x	x	x	n	x	x
O=C(COC(=O)C(O)c1ccccc1)NC12CC3CC(CC(C3)C1)C2 (stereo unspecified)	n	n	n	x	n	n
Cc1cccc(NC(=O)NNC(=O)c2sccc2-n2cccc2)c1	n	n	n	n	n	n
COc1cccc(/C=C/C(=O)c2cccc([N+](=O)[O-])c2)c1	n	n	n	n	n	n
CCOc1cc(C(=O)NCCCNC(=O)c2cc(OCC)c(OCC)c(OCC)c2)cc(OCC)c1OCC	x	x	x	n	x	x
CCN(CC)c1ccc(NC(=O)COc2ccccc2C#N)cc1S(=O)(=O)Nc1ccc(OC)cc1	58.4	n	n	n	n	n	FP interf 140K=n
CCOc1ccc(-c2nnn(CC(=O)N3CCCC(C)C3)n2)cc1 (stereo unspecified)	n	12.9	n	x	n	n
O=C(Nc1cnn(Cc2ccc(F)cc2)c1)C(c1ccccc1)c1ccccc1	n	n	53.2	n	n	n
O=C(O)C(Cc1ccccc1)N1C(=O)/C(=C/c2ccccc2)SC1=S (stereo unspecified)	n	n	n	n	n	n
CC(C)CCN1CN(S(=O)(=O)c2cccs2)c2nc3ccccc3nc21	95.3	n	n	x	n	n	FP interf 140K=n
Nc1nc(SCc2ccccc2)ns1	n	n	n	n	n	n
Cc1cccc(NC(=S)N2CCN(Cc3ccc4c(c3)OCO4)CC2)c1C	n	n	n	n	n	n
O=C1C2C3C=CC(C4CC34)C2C(=O)N1c1ccc2c(c1)OCO2 (stereo unspecified)	n	n	n	n	n	n
COc1ccc(NC(=S)N2CCN(CCN3C(=O)c4cccc5cccc(c45)C3=O)CC2)cc1	n	n	50.8	n	n	n
CCC(Oc1ccccc1)C(=O)NCc1ccc(S(N)(=O)=O)cc1 (stereo unspecified)	n	n	n	60.8	n	n
Cc1ccc[n+](CC(=O)c2ccc(Br)cc2)c1C	x	x	x	n	x	x
O=C(O)/C=C/C(=O)Nc1ccc(Oc2ncnc3cc(Cl)ccc23)nc1	x	x	n	x	n	x
O=C(NC(NC(=S)Nc1cc(Cl)ccc1Cl)C(Cl)(Cl)Cl)c1ccco1 (stereo unspecified)	n	n	n	n	n	n
O=C(Cc1ccccc1)NC(NC(=S)Nc1cc(Cl)ccc1Cl)C(Cl)(Cl)Cl (stereo unspecified)	n	n	50.6	n	n	n
Cc1nc(Nc2ccccc2)sc1C(=O)c1ccccc1	x	x	50.9	n	n	x
O=C(NNC(=O)C1CCN(S(=O)(=O)c2ccc(Cl)cc2)CC1)c1ccc(Cl)cc1	n	n	n	n	n	n
O=C(OCCN1C(=O)c2ccccc2C1=O)c1ccccc1	n	n	n	x	n	n
O=C(NCC1CC1)c1ccc(Nc2nc3ccc(Br)cc3[nH]2)cc1	n	n	n	x	n	n
O=C(O)C(Cc1ccccc1)N1C(=O)/C(=C/c2cccc3ccccc23)SC1=S (stereo unspecified)	n	n	56.3	x	n	n
Cc1ccc(-n2c3c(cc(C(=O)NCc4ccco4)c2=O)C(=O)CC(C)(C)C3)cc1	n	n	n	x	n	n
CCOC(=O)N1CCC(N2CCN(S(=O)(=O)CC)CC2)CC1	92.8	n	n	x	x	n	FP interf 140K=n

Assay outcomes (PubChem BioAssay)
